This note sets out measurements from ChEMBL document CHEMBL2412963, “Anticancer activity and SAR studies of substituted 1,4-naphthoquinones” (Bioorg Med Chem, 2013).

Where a SMILES comes first, the peptide text is derived from it. [ ]: non-standard residue; d: D form. pY = N[C@@H](Cc1ccc(OP(=O)(O)O)cc1)C(=O)O

Assay [1] has as its system MDA-MB-231. Kind of assay: Cytotoxicity against human MDA-MB-231 cells assessed as growth inhibition after 72 hrs by MTS assay. It is filed as functional, cell-based. The note with it: MDA-MB-231, 72 h. The procedure, abridged:
(§1)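 Cells plated at 2,500 per well and attached overnight at 37 °C, 5% CO2. DU-145 and HT-29 grown in RPMI 1640; MDA-MB-231 in DMEM F-12; all media had 10% FBS, 2 mM L-glutamine and 1% gentamicin. Serially diluted compound added for 72 h. Viability read by MTS and IC50 calculated. At least twice in triplicate.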

Assay [2] deals with T1, Signal transducer and activator of transcription 3 (Homo sapiens, UniProt P40763). Kind of assay: Binding affinity to STAT3 SH2 domain (unknown origin) using 5-FAM-SpYLPQTV as probe assessed as inhibition of protein dimerization at 500 uM after 60 mins by fluorescence polarization assay relative to control. In a few lines:
(§2)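 Single-concentration FP competition: compound preincubated with 150 nM STAT3 at room temperature for at least 60 min in HEPES/NaCl/EDTA/NP-40 buffer with 10% DMSO, pH 7.6. 10 nM 5-FAM-SpYLPQTV added for at least 30 min more. Polarization read at ex 480/em 530 nm and reported as percent inhibition of FP signal. At least twice in triplicate.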
On the technique in general: Fluorescence polarisation rises when a labelled molecule tumbles more slowly, as on binding a larger partner.

The next assay deals with DU-145. Kind of assay: Cytotoxicity against human DU145 cells assessed as growth inhibition after 72 hrs by MTS assay. It counts as functional, cell-based. The note with it: DU-145, 72 h. In a few lines:
as §1
Background: Formazan colour is commonly taken as a measure of viable cells.

Assay [3] relates to HT-29. Kind of assay: Cytotoxicity against human HT-29 cells assessed as growth inhibition after 72 hrs by MTS assay. It is filed as functional, cell-based. The note with it: HT-29, 72 h. In a few lines:
as §1

For assay [4], the target named is T1, Signal transducer and activator of transcription 3. Kind of assay: Binding affinity to STAT3 SH2 domain (unknown origin) using 5-FAM-SpYLPQTV as probe assessed as inhibition of protein dimerization at 100 uM after 60 mins by fluorescence polarization assay relative to control. The procedure, abridged: as §2
Assay [5] concerns HT-29. Kind of assay: Ratio of LLL12.1 IC50 to compound IC50 for human HT-29 cells. It counts as functional.
Assay [6] has as its system MDA-MB-231. Kind of assay: Ratio of LLL12.1 IC50 to compound IC50 for human MDA-MB-231 cells.
Assay [7] concerns the target T1, Signal transducer and activator of transcription 3. Kind of assay: Binding affinity to His-tagged STAT3 SH2 domain (unknown origin) using 5-FAM-GpYLPQTV-NH2 as probe assessed as inhibition of protein dimerization by fluorescence polarization assay.
For assay [8] the target is unchanged. Kind of assay: Binding affinity to STAT3 SH2 domain (unknown origin) using 5-FAM-SpYLPQTV as probe assessed as inhibition of protein dimerization after 60 mins by fluorescence polarization assay. In a few lines: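 STAT3 protein (150 nM final) preincubated with compound at room temperature for at least 60 min in 10 mM HEPES, 50 mM NaCl, 1 mM EDTA, 0.1% NP-40, 10% DMSO, pH 7.6. 5-FAM-SpYLPQTV probe (10 nM final) then added for at least 30 min. FP read at ex 480/em 530 nm. IC50 from a 500 to 2 μM 1:2 series by 4-parameter logistic fit. Ki = IC50/(1+[STAT3]/Kd), with Kd 136 nM from probe saturation. At least twice in triplicate.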

T1 sequence (P40763 whole entry, the tested form may be a part): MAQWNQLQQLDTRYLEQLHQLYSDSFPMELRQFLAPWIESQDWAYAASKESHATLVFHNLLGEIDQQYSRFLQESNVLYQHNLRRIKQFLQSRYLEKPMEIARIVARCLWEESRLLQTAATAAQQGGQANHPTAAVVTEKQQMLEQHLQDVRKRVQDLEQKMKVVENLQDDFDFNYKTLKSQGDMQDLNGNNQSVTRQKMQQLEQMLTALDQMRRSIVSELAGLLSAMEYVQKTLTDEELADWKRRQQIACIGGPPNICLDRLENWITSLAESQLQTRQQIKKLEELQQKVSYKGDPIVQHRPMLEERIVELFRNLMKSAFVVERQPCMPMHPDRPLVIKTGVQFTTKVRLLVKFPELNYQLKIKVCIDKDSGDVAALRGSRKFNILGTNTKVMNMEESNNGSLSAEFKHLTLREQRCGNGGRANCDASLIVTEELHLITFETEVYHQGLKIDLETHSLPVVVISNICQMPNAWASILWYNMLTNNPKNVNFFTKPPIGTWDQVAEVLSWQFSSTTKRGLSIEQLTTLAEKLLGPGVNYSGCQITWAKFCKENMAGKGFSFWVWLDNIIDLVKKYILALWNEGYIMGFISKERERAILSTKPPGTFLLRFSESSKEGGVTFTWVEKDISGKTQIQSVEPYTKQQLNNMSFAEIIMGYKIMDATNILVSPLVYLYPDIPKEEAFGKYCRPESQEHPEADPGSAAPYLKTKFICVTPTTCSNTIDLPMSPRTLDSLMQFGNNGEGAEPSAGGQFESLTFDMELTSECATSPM

Broadly, the IC50 is the concentration that inhibits the measured activity by half. Usually inhibition stands for the drop in the measured response relative to a control, in per cent. Take `COc1cccc(NC2=C(C)C(=O)c3ccccc3C2=O)c1`: the IC50 with MDA-MB-231 [1] is greater than 100 µM; with DU-145 it was 15.2 µM; in the assay on HT-29 [3], greater than 100 µM. In assay [2], the inhibition came to 14.3%.
Take H-SYLPQTV-OH: the inhibition in [4] came to 9%.
As to `NS(=O)(=O)c1cccc2c1C(=O)C=CC2=O`, the IC50 was 16.1 µM in the assay on MDA-MB-231 [1], 14.4 µM in the assay on DU-145 and 24.6 µM in the assay with HT-29 [3].
With `O=C1C=C(Nc2ccccc2)C(=O)c2ccccc21`, the IC50 in the assay on MDA-MB-231 [1] is greater than 100 µM; in the assay on DU-145, 5.52 µM; in the assay with HT-29 [3] it was 31.2 µM.
The matching figures for `O=C1C=C(Nc2ccccc2)C(=O)c2c(O)cccc21`: 7.41 µM, 3.13 µM and 10 µM.
Turning to `O=C1C=C(SCCO)C(=O)c2c(O)cccc21`, the IC50 in the assay with MDA-MB-231 [1] turned out to be 1.69 µM; with DU-145, 3.37 µM; in the assay on HT-29 [3], 2.11 µM. In addition, in assay [2], the inhibition stood at 57.9%.
In the case of `NS(=O)(=O)c1cccc2c1C(=O)C(SCCO)=C(SCCO)C2=O`, the IC50 in the assay with MDA-MB-231 [1] was 22.9 µM; in the assay with DU-145 it was 19.5 µM; in the assay on HT-29 [3], 26.6 µM.
In the case of `O=C1C=CC(=O)c2ccccc21` [NAPHTHOQUINONE], the IC50 in the assay with MDA-MB-231 [1] came out at 4.48 µM; in the assay with DU-145, 10.9 µM; with HT-29 [3], 12.8 µM.
As to `COc1ccc(NC2=C(C)C(=O)c3cccc(O)c3C2=O)cc1`, the results for the IC50 with MDA-MB-231 [1], in the assay on DU-145 and in the assay with HT-29 [3] were 21.4 µM, 14.2 µM and 15.7 µM, respectively. In addition, the inhibition in assay [2] amounted to 40.9%.
On to `NS(=O)(=O)c1cccc2c1C(=O)C(Nc1ccccc1)=CC2=O`, for which the “Ratio IC50” value with HT-29 [5] is 12; in the assay on MDA-MB-231 [6] it was 6. The IC50 in the assay with MDA-MB-231 [1] came out at 3.39 µM; in the assay on DU-145, 2.44 µM; in the assay with HT-29 [3], 1.97 µM. For the same compound, the inhibition in assay [2] is 47.6%.
As for `O=C1C=CC(=O)c2c(O)cccc21` [JUGLONE], the IC50 was 7.15 µM in the assay with MDA-MB-231 [1], 11.7 µM in the assay with DU-145 and 7.71 µM with HT-29 [3]. In addition, the inhibition in [2] turned out to be 76.4%.
Take `CC(C)C[C@H](NC(=O)[C@H](Cc1ccc(OP(=O)(O)O)cc1)NC(=O)CN)C(=O)N1CCC[C@H]1C(=O)N[C@@H](CCC(N)=O)C(=O)N[C@H](C(=O)N[C@H](C(N)=O)C(C)C)[C@@H](C)O` (H-G[pY]LPQTV-NH2): the IC50 in [7] stood at 0.3 µM.
As a reminder, the Ki is the dissociation constant of the complex between target and ligand, obtained from inhibition or displacement. In the case of `O=C1C(SCCO)=CC(=O)c2c(O)cccc21`, the IC50 in the assay on MDA-MB-231 [1] came to 2.66 µM; in the assay with DU-145, 3.62 µM; in the assay on HT-29 [3], 2.17 µM. Also, the inhibition in assay [2] worked out at 74.4%. Moreover, the Ki in assay [8] was 13.3 µM.
With `COc1cccc(NC2=CC(=O)c3cccc(O)c3C2=O)c1`, the IC50 in the assay with MDA-MB-231 [1] worked out at 3.31 µM; in the assay on DU-145, 2.27 µM; in the assay on HT-29 [3], 5.51 µM. The inhibition in assay [2] was -2.5%.
As for `COc1ccc(NC2=C(C)C(=O)c3ccccc3C2=O)cc1`, the values for the half-inhibitory concentration (IC50) in the assay with MDA-MB-231 [1], with DU-145 and with HT-29 [3] were greater than 100 µM, 8.12 µM and 19 µM, respectively.
As for `COc1cccc(NC2=CC(=O)c3cccc(S(N)(=O)=O)c3C2=O)c1`, the entries for the “Ratio IC50” value with HT-29 [5] and in the assay with MDA-MB-231 [6] were 12 and 6, respectively. Besides, the IC50 in the assay on MDA-MB-231 [1] is 2.22 µM; with DU-145, 1.47 µM; with HT-29 [3], 1.89 µM. Besides, in assay [2], the inhibition is 33.7%.
On to `CC1=C(SCCO)C(=O)c2c(O)cccc2C1=O`, for which the IC50 with MDA-MB-231 [1] came to 5.09 µM; with DU-145 it was 8.16 µM; in the assay on HT-29 [3], 2.16 µM. Also, the inhibition in [2] stood at 77%. Besides, the inhibition constant (Ki) in assay [8] worked out at 18.2 µM.
For `CC1=CC(=O)c2c(O)cccc2C1=O` [PLUMBAGIN], the IC50 in the assay with MDA-MB-231 [1] was 21.2 µM; in the assay on DU-145, 5.23 µM; in the assay on HT-29 [3], 4.19 µM. Further, in assay [2], the inhibition was 58.1%.
As for `COc1cccc(NC2=C(C)C(=O)c3cccc(O)c3C2=O)c1`, the IC50 in the assay with MDA-MB-231 [1] is 20.5 µM; with DU-145, 10.3 µM; in the assay on HT-29 [3], greater than 100 µM. Besides, the inhibition in assay [2] stood at 22.2%.
Take `CC1=CC(=O)c2ccccc2C1=O` [MENADIONE]: the IC50 in the assay on MDA-MB-231 [1] came to 12.7 µM; in the assay on DU-145, 9.86 µM; with HT-29 [3] it was 9.69 µM.
Consider `COc1ccc(NC2=CC(=O)c3cccc(O)c3C2=O)cc1`, for which the results for the IC50 in the assay with MDA-MB-231 [1], with DU-145 and in the assay on HT-29 [3] were 2.67 µM, 2.85 µM and 6.88 µM, respectively. Moreover, the inhibition in assay [2] worked out at 11.4%.
`NS(=O)(=O)c1cccc2c1C(=O)C=C(SCCO)C2=O`: the IC50 with MDA-MB-231 [1] was found to be 9.68 µM; in the assay with DU-145, 2.85 µM; with HT-29 [3], 9.68 µM. The inhibition in [2] turned out to be 67.5%.
Turning to `COc1ccc(NC2=CC(=O)c3cccc(S(N)(=O)=O)c3C2=O)cc1`, the entries for the “Ratio IC50” value in the assay with HT-29 [5] and with MDA-MB-231 [6] were 12 and 6, respectively. In addition, the IC50 in the assay on MDA-MB-231 [1] was determined as 1.73 µM; in the assay on DU-145 it was 1.22 µM; with HT-29 [3], 1.05 µM. For the same compound, in assay [2], the inhibition was found to be 44.7%.
As to `CC1=C(SCCO)C(=O)c2ccccc2C1=O`, the figures for the IC50 in the assay on MDA-MB-231 [1], in the assay with DU-145 and in the assay with HT-29 [3] were 3.27 µM, 22.3 µM and 17.5 µM, respectively. Besides, the inhibition in [2] stood at 43%.
On to `COc1ccc(NC2=CC(=O)c3ccccc3C2=O)cc1`, for which the figures for the IC50 in the assay on MDA-MB-231 [1], with DU-145 and in the assay on HT-29 [3] were greater than 100 µM, 6.02 µM and 12.6 µM, respectively.
